High-throughput results deposited in PubChem by several laboratories.
MMP-13 inhibitor – MMP13 (human) collagenase inhibition; 65,000 tested, 0.07% active; P45452; MMP-13 fTHP FRET cleavage, Mca fluorescence; inhibition, % at 4 µM;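 active = inhibition above the mean of compound-free control plate wells plus 3 SD, cut at about 14% in these data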;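 note: 0% = DMSO wells and 100% = wells with reference MMP-13 inhibitor after basal subtraction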
RORa activator – activates the human nuclear receptor RORA. 65,000 tested, 1.5% active. CHO-K1 Gal4-RORA LBD luciferase reporter, luminescence; percent increase over mock-subtracted basal signal. AID 560. activation, % at 10 µM;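 active = activation above the mean of all tested compounds plus 3 SD, cut at about 49% in these data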;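 note: 0% = DMSO-treated RORA cells and 100% = added signal equal to DMSO minus mock-transfected cells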
AP complement – alternative pathway complement inhibition, orthogonal assay | Human serum alternative complement pathway, LPS-coated ELISA, C3 deposition; tested in compound mixtures | inhibition, % at 5 µM | 62,000 tested, 0.08% active | AID 1235;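 active = inhibition above 30% in each of the two pooled mixtures holding the compound, so the lower value exceeds 30%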;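 note: 0% = serum in Mg-EGTA without compound and 100% = EDTA serum blank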
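Test system: human serum alternative complement pathway, C3 deposition on LPS-coated wells; also added: Plate-bound LPS; doses: 5 µM per compound in ten-compound mixtures; schedule: 1 h at 37 °C; detection: Anti-C3 ELISA, OD 450 nm; evaluation: percent inhibition of C3 deposition onto LPS; repeats: two pool placements per compound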
HePTP inh – human HePTP phosphatase inhibition; recombinant HePTP phosphatase activity, OD absorbance; inhibition, % at 20 µM; 110,000 tested, 0.64% active; in the data active = inhibition above about 50%;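 note: plate controls were vehicle for no effect and reference inhibitor for full effect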
Ec RNAP inh – inhibitors of Escherichia coli RNA polymerase; P0A8V2; E. coli RNA polymerase, fluorescence transcription assay; inhibition, %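 (tested at 10 µM)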; 62,000 tested, 0.2% active; AID 559; in the data active = inhibition above about 20%;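 note: 0% = enzyme without compound and 100% = no enzyme blank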
SF-1 act – SF-1 (human) activation; AID 522; activation, % at 10 µM; 65,000 tested, 1.9% active; CHO-K1 Gal4-SF-1 LBD luciferase reporter; % increase over DMSO SF-1-specific signal;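 active = activation above the mean activation of all tested compounds plus 3 SD, cut at about 50% in these data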
Target sequence (Q13285 whole entry, looked up, the tested form may be a part): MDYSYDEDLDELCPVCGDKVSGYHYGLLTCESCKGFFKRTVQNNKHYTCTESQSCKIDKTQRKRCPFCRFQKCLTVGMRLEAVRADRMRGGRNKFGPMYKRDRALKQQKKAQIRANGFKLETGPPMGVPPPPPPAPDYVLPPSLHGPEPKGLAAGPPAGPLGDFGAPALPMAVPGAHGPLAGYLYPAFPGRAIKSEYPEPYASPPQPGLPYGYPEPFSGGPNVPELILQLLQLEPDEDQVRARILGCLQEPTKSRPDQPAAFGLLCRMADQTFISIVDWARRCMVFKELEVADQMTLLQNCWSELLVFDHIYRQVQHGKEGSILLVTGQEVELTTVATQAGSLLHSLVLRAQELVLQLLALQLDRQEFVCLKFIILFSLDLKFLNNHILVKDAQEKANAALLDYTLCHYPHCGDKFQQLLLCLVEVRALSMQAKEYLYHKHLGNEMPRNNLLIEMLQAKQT
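Compound – one dose, 10 µM compound, 1% DMSO · Test system – transient Gal4-SF-1 LBD reporter, CHO-K1 · Input – 4,000 cells in each well · Read-out basis – percent activation relative to DMSO median and mock-transfected background · Replicates – single measurement per compound · Technique – steady-glow luciferase luminescence, read after 15 min reagent incubation · Timing – 20 h compound treatment, 37 °C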
* = called active by the depositor; . = not tested or not shown. In the library only some 2.4% were active in any assay of this set; here they are far more common.

SMILES	MMP-13 inhibitor	RORa activator	AP complement	HePTP inh	Ec RNAP inh	SF-1 act
COc1ccc(NCn2nnc3ccccc32)c([N+](=O)[O-])c1	.	.	.	-4.3	.	.
CCCOC(=O)c1c(-c2ccc(OCC)cc2)csc1N	.	.	.	-9.8	.	.
O=C(CCOc1ccccc1)Nc1cccc([N+](=O)[O-])c1	.	.	.	91.8*	.	.
CN(C)C1(c2cccs2)CS(=O)(=O)C1	.	.	.	102.5*	.	.
Cc1ccc2c(COC(=O)c3cnc(C)cn3)cc(=O)oc2c1	5.7	-21.7	7.2	9.2	5.7	-7.5
Cc1cccc(OCc2nc(-c3nonc3N)no2)c1C	2.5	81.3*	8.2	11.6	0.9	32.6
Cn1c(-c2ccc(-c3nc4cnccc4n3C)cc2)nc2cnccc21	.	.	.	19.3	.	.
CN1C(=O)/C(=C2/SC(=O)N(c3cccc(Cl)c3)C2=S)c2ccccc21	.	.	.	-11.5	.	.
Cn1c(=O)n(CCOc2ccccc2Cl)c2ccccc21	3.1	37.1	13.7	-3.8	8.6	70.6*
CCOc1cc(/C=C2\SC(=Nc3ccc(C)c(Cl)c3)NC2=O)ccc1O	.	.	.	7.0	.	.
COC(=O)C1=C(C)N(c2cccc(OC)c2)C(=O)/C1=C\c1ccc(O)cc1	.	.	.	-10.5	.	.
Nc1n[nH]c(N)c1N=Nc1ccccc1F	.	.	.	102.7*	.	.
COC(=O)C1=C(C)NC2=C(C(=O)CCC2)C1c1ccc2c(c1)OCO2 (configuration not stated)	.	.	.	6.4	.	.
O=C1CC(NCc2ccc3c(c2)OCO3)C(=O)N1c1ccc(Br)cc1 (configuration not stated)	.	.	.	3.3	.	.
COc1cccc2cc(-c3nc(-c4cccs4)cs3)c(=O)oc12	-0.6	55.4*	17.1	-3.4	-0.5	33.0
O=C(O)c1cccc2c1NC(c1ccc(Cl)cc1)C1CC=CC21 (configuration not stated)	.	.	.	104.3*	.	.
Cc1ccc(N=C2NC(=O)/C(=C/c3ccc(O)c([N+](=O)[O-])c3)S2)cc1Cl	.	.	.	102.3*	.	.
COc1ccccc1-c1nc(-c2ccc(C)nc2OC)no1	-9.7	39.0	13.1	5.3	4.5	74.4*
Cc1cc(N)c(-n2cc3c(=O)n(C)c(=O)n(C)c3c2)cc1C	-11.4	54.0*	10.8	2.9	-1.0	30.5
O=C(Nc1cc2nn(-c3ccccc3)nc2cc1Cl)c1ccco1	-8.2	25.4	13.6	-9.5	7.1	72.7*
Cc1ccc2nc(NC(=O)COC(=O)c3ccco3)sc2c1	4.2	60.6*	9.0	-1.3	3.6	29.9
CC(C)(C)c1ccc(O)c(N)c1	6.7	-10.6	-3.6	-13.1	24.3*	-4.2
Cc1cccc(N2C(=O)c3ccc(NC(=O)C(c4ccccc4)c4ccccc4)cc3C2=O)c1C	.	.	.	-24.6	.	.
COc1ccc2c(c1)CCc1c(C(=O)NCc3ccco3)noc1-2	-2.8	37.4	16.7	3.4	2.1	26.3
FC(F)(F)c1cccc(-c2ccc(C(=S)N3CCOCC3)o2)c1	.	.	.	-5.1	.	.
SMILES	MMP-13 inhibitor	RORa activator	AP complement	HePTP inh	Ec RNAP inh	SF-1 act
Cc1ccc(O)c(/C=N/n2cnnc2)c1	.	.	.	-20.3	.	.
CCOC(=O)c1ccc2nc(NC(=O)c3cccs3)sc2c1	-16.8	-3.1	10.7	2.4	1.9	-1.8
CCNc1nc(Oc2ccc(C(=O)OC)cc2)nc(N(C)C)n1	2.4	4.4	13.1	6.1	-2.7	-21.6
COc1ccc(Cc2c(O)nc(SC)n(C(C)=O)c2=O)cc1	-1.6	1.0	15.8	5.6	25.4*	4.6
CCOC(=O)c1cnc2c(-c3ccccc3)cnn2c1N	-5.8	-4.6	14.6	0.0	0.4	52.4*
CCCCOC(=O)Nc1ccc(N2CCOCC2)cc1	6.4	41.8	3.4	-1.4	2.3	35.2
COc1ccc(CCNC(=O)/C=C/c2ccc([N+](=O)[O-])cc2)cc1	.	.	.	74.9*	.	.
Cc1ccc(/C=C2/SC(=S)N(CCC(=O)O)C2=O)o1	.	.	.	-2.0	.	.
COc1cccc(OCCCCSc2ncccn2)c1	3.1	1.2	-15.0	-6.4	5.7	-2.6
CSc1ncccc1C(=O)OCc1ccccc1F	6.3	88.6*	-16.8	-8.5	-5.8	29.2
O=C(Nc1cnc2ccccc2c1)N1CCCCC1	-3.9	72.0*	-3.0	-1.2	5.5	33.0
COc1ccc(Cn2c(C3CC3)nc3ccc(NC(=O)C4CC4)cc3c2=O)cc1	-2.4	47.7	-14.2	-5.7	6.6	162.5*
